In paper PMC9116722 (Cancer chemotherapy and pharmacology, 2022):
“Also recorded” adds a separate entry of the source.

Experiment: Adverse events
Type: in vivo, human
Method in brief: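 Patients with germline BRCA-mutated cancers, or BRCA-wildtype TNBC or platinum-refractory ovarian cancer, took oral drug continuously twice daily in 28-day cycles. There were nine dose levels from 50 to 500 mg BID under 3+3 escalation, run separately per cohort after the first DLT. Toxicities were graded by CTCAE v4.0, with DLTs assessed during cycle 1.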

## C[C@]1(c2nc3c(C(N)=O)cccc3[nH]2)CCCN1 [veliparib]
BRCAmut, DL3 100/100 mg AM/PM
  Anemia, Grade 3: 0 number of patients (%)
  Anemia, Grade 4: 0 number of patients (%)
  Any Grade 3/4 toxicity: 0 number of patients (%)
  Any Grade 3 toxicity: 0 number of patients (%)
  Any Grade 4 toxicity: 0 number of patients (%)
  Appendicitis, Grade 3: 0 number of patients (%)
  Aspartate aminotransferase increased, Grade 3: 0 number of patients (%)
  Dehydration, Grade 3: 0 number of patients (%)
  Dyspnea, Grade 4: 0 number of patients (%)
  Fatigue, Grade 3: 0 number of patients (%)
  Headache, Grade 3: 0 number of patients (%)
  Hypophosphatemia, Grade 3: 0 number of patients (%)
  Lymphocyte count decreased, Grade 3: 0 number of patients (%)
  Lymphocyte count decreased, Grade 4: 0 number of patients (%)
  Nausea, Grade 3: 0 number of patients (%)
  Platelet count decreased, Grade 4: 0 number of patients (%)
  Thromboembolic event, Grade 3: 0 number of patients (%)
  Thromboembolic event, Grade 4: 0 number of patients (%)
  Urinary tract infection, Grade 3: 0 number of patients (%)
BRCAmut, DL6 200/200 mg AM/PM
  Abdominal pain, Grade 3: 0 number of patients (%)
  Alkaline phosphatase increased, Grade 3: 0 number of patients (%)
  Anemia, Grade 3: 0 number of patients (%)
  Anemia, Grade 4: 0 number of patients (%)
  Any Grade 3/4 toxicity: 0 number of patients (%)
  Any Grade 3 toxicity: 0 number of patients (%)
  Any Grade 4 toxicity: 0 number of patients (%)
  Appendicitis, Grade 3: 0 number of patients (%)
  Aspartate aminotransferase increased, Grade 3: 0 number of patients (%)
  Dehydration, Grade 3: 0 number of patients (%)
  Dyspnea, Grade 4: 0 number of patients (%)
  Fatigue, Grade 3: 0 number of patients (%)
  Headache, Grade 3: 0 number of patients (%)
  Hypophosphatemia, Grade 3: 0 number of patients (%)
  Lymphocyte count decreased, Grade 3: 0 number of patients (%)
  Lymphocyte count decreased, Grade 4: 0 number of patients (%)
  Nausea, Grade 3: 0 number of patients (%)
  Platelet count decreased, Grade 4: 0 number of patients (%)
  Thromboembolic event, Grade 3: 0 number of patients (%)
  Thromboembolic event, Grade 4: 0 number of patients (%)
  Urinary tract infection, Grade 3: 0 number of patients (%)
BRCAmut, DL7 300/300 mg AM/PM
  Abdominal pain, Grade 3: 0 number of patients (%)
  Alkaline phosphatase increased, Grade 3: 0 number of patients (%)
  Anemia, Grade 3: 0 number of patients (%)
  Anemia, Grade 4: 0 number of patients (%)
  Any Grade 3/4 toxicity: 2 (33) number of patients (%)
  Any Grade 3 toxicity: 2 (33) number of patients (%)
  Any Grade 4 toxicity: 0 number of patients (%)
  Appendicitis, Grade 3: 1 (17) number of patients (%)
  Aspartate aminotransferase increased, Grade 3: 0 number of patients (%)
  Dehydration, Grade 3: 0 number of patients (%)
  Dyspnea, Grade 4: 0 number of patients (%)
  Fatigue, Grade 3: 0 number of patients (%)
  Headache, Grade 3: 1 (17) number of patients (%)
  Hypophosphatemia, Grade 3: 0 number of patients (%)
  Lymphocyte count decreased, Grade 3: 1 (17) number of patients (%)
  Lymphocyte count decreased, Grade 4: 0 number of patients (%)
  Nausea, Grade 3: 0 number of patients (%)
  Platelet count decreased, Grade 4: 0 number of patients (%)
  Thromboembolic event, Grade 3: 0 number of patients (%)
  Thromboembolic event, Grade 4: 0 number of patients (%)
  Urinary tract infection, Grade 3: 0 number of patients (%)
BRCAmut, DL8 400/400 mg AM/PM
  Abdominal pain, Grade 3: 2 (6) number of patients (%)
  Alkaline phosphatase increased, Grade 3: 0 number of patients (%)
  Anemia, Grade 3: 1 (3) number of patients (%)
  Anemia, Grade 4: 0 number of patients (%)
  Any Grade 3/4 toxicity: 11 (32) number of patients (%)
  Any Grade 3 toxicity: 11 (32) number of patients (%)
  Any Grade 4 toxicity: 1 (3) number of patients (%)
  Appendicitis, Grade 3: 0 number of patients (%)
  Aspartate aminotransferase increased, Grade 3: 0 number of patients (%)
  Dehydration, Grade 3: 1 (3) number of patients (%)
  Dyspnea, Grade 4: 0 number of patients (%)
  Fatigue, Grade 3: 1 (3) number of patients (%)
  Headache, Grade 3: 0 number of patients (%)
  Hypophosphatemia, Grade 3: 1 (3) number of patients (%)
  Lymphocyte count decreased, Grade 3: 7 (21) number of patients (%)
  Lymphocyte count decreased, Grade 4: 1 (3) number of patients (%)
  Nausea, Grade 3: 2 (6) number of patients (%)
  Platelet count decreased, Grade 4: 0 number of patients (%)
  Thromboembolic event, Grade 3: 2 (6) number of patients (%)
  Thromboembolic event, Grade 4: 0 number of patients (%)
  Urinary tract infection, Grade 3: 1 (3) number of patients (%)
BRCAmut, DL9 500/500 mg AM/PM
  Abdominal pain, Grade 3: 0 number of patients (%)
  Alkaline phosphatase increased, Grade 3: 0 number of patients (%)
  Anemia, Grade 3: 0 number of patients (%)
  Anemia, Grade 4: 1 (14) number of patients (%)
  Any Grade 3/4 toxicity: 2 (29) number of patients (%)
  Any Grade 3 toxicity: 1 (14) number of patients (%)
  Any Grade 4 toxicity: 1 (14) number of patients (%)
  Appendicitis, Grade 3: 0 number of patients (%)
  Aspartate aminotransferase increased, Grade 3: 0 number of patients (%)
  Dehydration, Grade 3: 0 number of patients (%)
  Dyspnea, Grade 4: 1 (14) number of patients (%)
  Fatigue, Grade 3: 0 number of patients (%)
  Headache, Grade 3: 0 number of patients (%)
  Hypophosphatemia, Grade 3: 0 number of patients (%)
  Lymphocyte count decreased, Grade 3: 1 (14) number of patients (%)
  Lymphocyte count decreased, Grade 4: 0 number of patients (%)
  Nausea, Grade 3: 0 number of patients (%)
  Platelet count decreased, Grade 4: 1 (14) number of patients (%)
  Thromboembolic event, Grade 3: 0 number of patients (%)
  Thromboembolic event, Grade 4: 0 number of patients (%)
  Urinary tract infection, Grade 3: 0 number of patients (%)
BRCAmut, all dose levels
  Abdominal pain, Grade 3: 2 (3) number of patients (%)
  Alkaline phosphatase increased, Grade 3: 1 (1) number of patients (%)
  Anemia, Grade 3: 1 (1) number of patients (%)
  Anemia, Grade 4: 1 (1) number of patients (%)
  Any Grade 3/4 toxicity: 17 (24) number of patients (%)
  Any Grade 3 toxicity: 15 (21) number of patients (%)
  Any Grade 4 toxicity: 3 (4) number of patients (%)
  Appendicitis, Grade 3: 1 (1) number of patients (%)
  Aspartate aminotransferase increased, Grade 3: 1 (1) number of patients (%)
  Dehydration, Grade 3: 1 (1) number of patients (%)
  Dyspnea, Grade 4: 1 (1) number of patients (%)
  Fatigue, Grade 3: 1 (1) number of patients (%)
  Headache, Grade 3: 1 (1) number of patients (%)
  Hypophosphatemia, Grade 3: 1 (1) number of patients (%)
  Lymphocyte count decreased, Grade 3: 9 (13) number of patients (%)
  Lymphocyte count decreased, Grade 4: 1 (1) number of patients (%)
  Nausea, Grade 3: 2 (3) number of patients (%)
  Platelet count decreased, Grade 4: 1 (1) number of patients (%)
  Thromboembolic event, Grade 3: 2 (3) number of patients (%)
  Thromboembolic event, Grade 4: 1 (1) number of patients (%)
  Urinary tract infection, Grade 3: 1 (1) number of patients (%)
BRCAwt group
  grade 3/4 decreased lymphocyte count: 18%
  incidence of grade 3/4 toxicity: 29%
BRCAwt, DL1 50/50 mg AM/PM
  Any Grade 3 toxicity: 0 number of patients (%)
  Basilic vein thrombosis, Grade 3: 0 number of patients (%)
  Dyspnea, Grade 3: 0 number of patients (%)
  Fatigue, Grade 3: 0 number of patients (%)
  Hypophosphatemia, Grade 3: 0 number of patients (%)
  Lymphocyte count decreased, Grade 3: 0 number of patients (%)
BRCAwt, DL2 100/50 mg AM/PM
  Any Grade 3 toxicity: 1 (33) number of patients (%)
  Basilic vein thrombosis, Grade 3: 0 number of patients (%)
  Dyspnea, Grade 3: 0 number of patients (%)
  Fatigue, Grade 3: 0 number of patients (%)
  Hypophosphatemia, Grade 3: 0 number of patients (%)
  Lymphocyte count decreased, Grade 3: 1 (33) number of patients (%)
BRCAwt, DL3 100/100 mg AM/PM
  Any Grade 3 toxicity: 0 number of patients (%)
  Basilic vein thrombosis, Grade 3: 0 number of patients (%)
  Dyspnea, Grade 3: 0 number of patients (%)
  Fatigue, Grade 3: 0 number of patients (%)
  Hypophosphatemia, Grade 3: 0 number of patients (%)
  Lymphocyte count decreased, Grade 3: 0 number of patients (%)
BRCAwt, DL6 200/200 mg AM/PM
  Any Grade 3 toxicity: 2 (67) number of patients (%)
  Basilic vein thrombosis, Grade 3: 1 (33) number of patients (%)
  Dyspnea, Grade 3: 0 number of patients (%)
  Fatigue, Grade 3: 0 number of patients (%)
  Hypophosphatemia, Grade 3: 0 number of patients (%)
  Lymphocyte count decreased, Grade 3: 1 (33) number of patients (%)
BRCAwt, DL7 300/300 mg AM/PM
  Any Grade 3 toxicity: 0 number of patients (%)
  Basilic vein thrombosis, Grade 3: 0 number of patients (%)
  Dyspnea, Grade 3: 0 number of patients (%)
  Fatigue, Grade 3: 0 number of patients (%)
  Hypophosphatemia, Grade 3: 0 number of patients (%)
  Lymphocyte count decreased, Grade 3: 0 number of patients (%)
BRCAwt, DL8 400/400 mg AM/PM
  Any Grade 3 toxicity: 3 (43) number of patients (%)
  Basilic vein thrombosis, Grade 3: 0 number of patients (%)
  Dyspnea, Grade 3: 1 (14) number of patients (%)
  Fatigue, Grade 3: 1 (14) number of patients (%)
  Hypophosphatemia, Grade 3: 1 (14) number of patients (%)
  Lymphocyte count decreased, Grade 3: 1 (14) number of patients (%)
BRCAwt, all dose levels
  Any Grade 3 toxicity: 8 (29) number of patients (%)
  Basilic vein thrombosis, Grade 3: 1 (4) number of patients (%)
  Dyspnea, Grade 3: 1 (4) number of patients (%)
  Fatigue, Grade 3: 1 (4) number of patients (%)
  Hypophosphatemia, Grade 3: 1 (4) number of patients (%)
  Lymphocyte count decreased, Grade 3: 5 (18) number of patients (%)
DL7-DL9
  patients who came off study after non-dose limiting nausea: 6 patients
All patients
  all-grade decreased lymphocyte count (lymphopenia): 38%
  all-grade nausea: 65%
  grade 3/4 lymphopenia: 15%
  grade 3 or 4 anemia: 6%
Continuous single-agent
  overall tolerability: safe and tolerable; also recorded: well-tolerated
